Measured values from ChEMBL document CHEMBL1133005, “Improving the oral bioavailability of the iron chelator HBED by breaking the symmetry of the intramolecular H-bond network” (J Med Chem, 2000).

Assays:
Assay type in all cases: physicochemical
[1] = Evaluated for ionization constant (pKa4) by titrations performed in the absence of a cosolvent and at a dielectric constant of 78; details: no cosolvent; read-out: pKa4
[2] = Evaluated for ionization constant (pKa4) by titrations performed in the presence of MeOH at a dielectric constant of 62; details: MeOH cosolvent; read-out: pKa4
How it was run: (§1)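 pH-metric titration in mixed water/cosolvent media (MeOH or EtOH, depending on the ligand) at several cosolvent proportions, each proportion setting the dielectric constant. Electrode calibrated with pH 7.00 phosphate buffer and standardized after a blank titration by a nonlinear semiempirical fit. Readings were converted to pcH to give concentration-scale constants.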

[3] = Evaluated for ionization constant (pKa6) by titrations performed using the method of Yasuda and Shedlovsky; details: read-out: pKa6
How it was run: (§2)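 Potentiometric pH titration. The electrode is calibrated with pH 7.00 phosphate buffer. A blank titration before each set standardizes the electrode by a nonlinear semiempirical equation, and readings are converted to the concentration scale pcH = −log[H+]. Runs use varying amounts of MeOH or EtOH cosolvent, and aqueous pKa values are extrapolated by the Yasuda–Shedlovsky method. Low pKa values (pH < 2) are determined by spectrophotometric titration.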

[4] = Partition coefficient (logP) (cyclohexane)
How it was run: (§3)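 Free-ligand partition coefficients are measured by the pH-metric technique. This uses two linked titrations: a normal aqueous titration, then a two-phase titration in the presence of the partition solvent.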

[5] = Evaluated for ionization constant (pKa3) by titrations performed in the absence of a cosolvent and at a dielectric constant of 78; details: no cosolvent; read-out: pKa3
[6] = Evaluated for ionization constant (pKa3) by titrations performed in the presence of MeOH at a dielectric constant of 56; details: MeOH cosolvent; read-out: pKa3; how it was run: as §1
[7] = Partition coefficient (logP) (chloroform); how it was run: as §3
[8] = Evaluated for ionization constant (pKa6) by titrations performed in the presence of MeOH at a dielectric constant of 56; details: MeOH cosolvent, dielectric constant 56; read-out: pKa6; how it was run: as §2
[9] = Evaluated for ionization constant (pKa2) by titrations performed in the presence of MeOH at a dielectric constant of 56; details: MeOH cosolvent, dielectric constant 56; read-out: pKa2; how it was run: as §1
[10] = Evaluated for ionization constant (pKa4) by titrations performed using the method of Yasuda and Shedlovsky; details: read-out: pKa4; how it was run: as §2
[11] = Evaluated for ionization constant (pKa5) by titrations performed using the method of Yasuda and Shedlovsky; details: read-out: pKa5; how it was run: as §2
[12] = Evaluated for ionization constant (pKa6) by titrations performed in the presence of MeOH at a dielectric constant of 49; details: MeOH cosolvent, dielectric constant 49; read-out: pKa6; how it was run: as §2
[13] = Evaluated for ionization constant-1 (pKa1) by titrations performed in absence of a cosolvent at a dielectric constant of 78; details: no cosolvent, dielectric constant 78; read-out: pKa1; how it was run: as §2
[14] = Evaluated for ionization constant (pKa3) by titrations performed using the method of Yasuda and Shedlovsky; details: read-out: pKa3
How it was run: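 Aqueous constants were extrapolated by the Yasuda–Shedlovsky method from pH-metric titrations run at several MeOH or EtOH cosolvent levels. Electrode calibrated with pH 7.00 phosphate buffer and standardized after a blank titration. Values are expressed on the pcH (-log[H+]) concentration scale.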

[15] = Evaluated for ionization constant (pKa5) by titrations performed in the presence of MeOH at a dielectric constant of 62; details: MeOH cosolvent; read-out: pKa5; how it was run: as §2
[16] = Evaluated for ionization constant (pKa5) by titrations performed in the presence of MeOH at a dielectric constant of 49; details: MeOH cosolvent; read-out: pKa5; how it was run: as §2
[17] = Evaluated for ionization constant (pKa2) by titrations performed in the absence of cosolvent and at a dielectric constant of 78; details: no cosolvent, dielectric constant 78; read-out: pKa2
[18] = Evaluated for ionization constant (pKa3) by titrations performed in the presence of MeOH at a dielectric constant of 49; details: MeOH cosolvent; read-out: pKa3; how it was run: as §1
[19] = Evaluated for ionization constant (pKa4) by titrations performed in the presence of MeOH at a dielectric constant of 49; details: MeOH cosolvent; read-out: pKa4; how it was run: as §1
[20] = Partition coefficient (logP); details: octanol/water; how it was run: as §3
[21] = Evaluated for ionization constant (pKa5) by titrations performed in the presence of MeOH at a dielectric constant of 56; details: MeOH cosolvent; read-out: pKa5; how it was run: as §2
[22] = Evaluated for ionization constant (pKa3) by titrations performed in the presence of MeOH at a dielectric constant of 62; details: MeOH cosolvent; read-out: pKa3; how it was run: as §1
[23] = Evaluated for ionization constant (pKa4) by titrations performed in the presence of MeOH at a dielectric constant of 56; details: MeOH cosolvent, dielectric constant 56; read-out: pKa4; how it was run: as §1
[24] = Evaluated for ionization constant (pKa6) by titrations performed in the presence of MeOH at a dielectric constant of 62; details: MeOH cosolvent, dielectric constant 62; read-out: pKa6; how it was run: as §2
[25] = Evaluated for ionization constant (pKa2) by titrations performed in absence of cosolvent and at a dielectric constant of 78; details: no cosolvent, dielectric constant 78; read-out: pKa2
[26] = Evaluated for ionization constant (pKa5) by titrations performed in absence of cosolvent and at a dielectric constant of 78; details: no cosolvent; read-out: pKa5; how it was run: as §2
[27] = Evaluated for ionization constant (pKa1) by titrations performed in absence of cosolvent and at a dielectric constant of 78; details: no cosolvent, dielectric constant 78; read-out: pKa1
[28] = Evaluated for ionization constant (pKa4) by titrations performed in absence of cosolvent and at a dielectric constant of 78; details: no cosolvent; read-out: pKa4
[29] = Evaluated for ionization constant (pKa3) by titrations performed in the presence of EtOH at a dielectric constant of 63; details: EtOH cosolvent; read-out: pKa3; how it was run: as §1
[30] = Evaluated for ionization constant (pKa4) by titrations performed in the presence of EtOH at a dielectric constant of 63; details: EtOH cosolvent; read-out: pKa4; how it was run: as §1
[31] = Evaluated for ionization constant (pKa2) by titrations performed in the presence of EtOH at a dielectric constant of 63; details: EtOH cosolvent, dielectric constant 63; read-out: pKa2; how it was run: as §1
[32] = Evaluated for ionization constant (pKa3) by titrations performed in absence of cosolvent and at a dielectric constant of 78; details: no cosolvent; read-out: pKa3

`O=C(O)CN(CCN(CC(=O)O)Cc1ccccc1O)Cc1ccccc1O` gave a pKa [1] of 4.61, a pKa [2] of 4.58 and a pKa [3] of 0.92. It also gave a logP [4] of less than -2, a pKa [5] of 8.34 and a pKa [6] of 8.36. The logP [7] was less than -2, the pKa [8] was 1.11 and the pKa [9] was 12.5. The pKa [10] was 4.58, the pKa [11] was 1.62 and the pKa [12] was 1.18. The pKa [13] was 12.9, the pKa [14] was 8.36 and the pKa [15] was 2.25. For the same compound, the pKa [16] was 2.72, the pKa [17] was 11.1 and the pKa [18] was 8.37. For the same compound, the pKa [19] was 4.71, the logP [20] was 0.16 and the pKa [21] was 2.34. For the same compound, the pKa [22] was 8.36, the pKa [23] was 4.57 and the pKa [24] was 1.05.

In the case of `CCOC(=O)CN(CCN(CC(=O)[O-])Cc1ccccc1O)Cc1ccccc1O.[Na+]`, the logP [4] is reported as -1.3, the logP [7] is reported as 0.18 and the pKa [25] is reported as 10.9. It also gave a pKa [26] of 0.9, a pKa [27] of 12.3 and a pKa [28] of 2.91. The pKa [29] was 7.5, the pKa [30] was 2.75 and the logP [20] was 1.15. The pKa [31] was 11.4 and the pKa [32] was 7.64.
